Compound activity: PubChem BioAssay, several laboratories
Rows were chosen to be rich in hits. Some 2.5% of all compounds tested hit in one or more screens of this group.
NPY Y1 blocker: NPY-Y1 receptor antagonists, primary screen, cell-based; Neuropeptide Y receptor type 1 (Homo sapiens), P25929; HEK293-CNG Y1 cells, membrane potential fluorescence; NPY at EC95, then isoproterenol; inhibition, % at 3.6 µM; actives 1% (n = 200,000); AID 1040, 2008;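 active = inhibition above the campaign mean inhibition of all tested compounds plus 3 SD, cut at about 20% in these data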
Target sequence (P25929 whole entry, looked up): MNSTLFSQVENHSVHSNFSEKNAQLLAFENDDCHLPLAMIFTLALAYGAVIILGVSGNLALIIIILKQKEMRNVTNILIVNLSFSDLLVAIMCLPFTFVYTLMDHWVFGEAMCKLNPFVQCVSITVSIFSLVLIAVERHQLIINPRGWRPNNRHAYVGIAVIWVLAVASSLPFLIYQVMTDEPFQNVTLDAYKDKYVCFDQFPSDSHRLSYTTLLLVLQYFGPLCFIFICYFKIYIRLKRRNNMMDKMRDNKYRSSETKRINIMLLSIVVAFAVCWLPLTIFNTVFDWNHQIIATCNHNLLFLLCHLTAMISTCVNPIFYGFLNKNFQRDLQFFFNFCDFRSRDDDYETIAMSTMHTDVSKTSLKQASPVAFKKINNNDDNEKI
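Material: HEK293 Y1/CNG channel cell line; also added: NPY (25 nM), isoproterenol (1 µM), Ro 20-1724 (25 µM); doses: one concentration, 3.6 µM, in 0.4% DMSO; schedule: compound incubation 1 h at room temperature, readout 45 min post-stimulation; technique: membrane potential fluorescence; measure: fluorescence ratio normalized to % inhibition between controls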
NPY Y2 blocker: NPY-Y2 receptor antagonists, primary screen, cell-based. Neuropeptide Y receptor type 2 (Homo sapiens), P49146. NPY-Y2 expressing cells, antagonist mode. actives 0.99% (n = 140,000). inhibition, % at 2.7 µM. AID 793, 2007; in the data active = inhibition above about 17%
Target sequence (P49146 whole entry, looked up): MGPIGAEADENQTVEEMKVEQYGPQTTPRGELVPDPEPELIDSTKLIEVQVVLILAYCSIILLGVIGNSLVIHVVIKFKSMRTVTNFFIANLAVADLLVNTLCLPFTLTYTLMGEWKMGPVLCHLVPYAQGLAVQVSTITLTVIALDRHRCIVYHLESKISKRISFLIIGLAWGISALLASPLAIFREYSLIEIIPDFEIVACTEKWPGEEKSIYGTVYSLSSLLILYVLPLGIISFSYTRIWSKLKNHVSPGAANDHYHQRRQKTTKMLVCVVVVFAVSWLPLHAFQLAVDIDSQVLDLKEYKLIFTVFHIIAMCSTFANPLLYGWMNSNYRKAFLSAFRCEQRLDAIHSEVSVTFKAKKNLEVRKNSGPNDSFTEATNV
NPY1 pot ag: NPY-Y1 receptor potentiators or agonists, primary screen, cell-based; Neuropeptide Y receptor type 1 (Homo sapiens), P25929; NPY-Y1 expressing cells, potentiator/agonist activation; activation, % at 3.6 µM; actives 0.37% (n = 220,000); in the data active = activation above about 33%, passing the limit was not always enough;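 also: cells stimulated with NPY at EC10 then isoproterenol at EC100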
NPY2 pot ag: NPY-Y2 potentiators or agonists, primary screen, cell-based | AID 1359, 2008 | activation, % at 3.6 µM | cells expressing NPY-Y2, potentiator/agonist read-out | actives 0.45% (n = 220,000); in the data active = activation above about 27%;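 also: cells stimulated with NPY near EC25 plus isoproterenol at EC100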
INS promoter inh: inhibitors of insulin promoter-driven GFP, primary screen, imaging, TRM-6 cells, eGFP reporter, cell count; reporter expression induced with tamoxifen; inhibition, % at 2 µM; actives 0.9% (n = 130,000);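 active = inhibition above the mean plus 3 SD, with well images judged a real hit on visual review, cut at about 60% in these data, passing the limit was not always enough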
Ins promoter up: insulin promoter activators in MIN6 cells, imaging, high-content screening, mouse beta cells | MIN6 insulin promoter-GFP reporter; hits give high values | z-score at 5 µM | actives 0.3% (n = 190,000);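 active = z-score above 3 at 5 µM with at least 500 cells counted in the well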
NPY-Y1 antag ct: NPY-Y1 receptor antagonists, selectivity check, counter-screen for NPY-Y2 antagonist project, cell-based; actives 19% (n = 710); AID 1256, 2008; inhibition, % at 3.6 µM; cell-based NPY-Y1 antagonism counterscreen; shares compounds with NPY Y2 blocker; in the data active = inhibition above about 20%;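 also: cells challenged with NPY then isoproterenol with cAMP sensed through a CNG channel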
NPY-Y2 ant conf: NPY-Y2 receptor antagonists, retest of hits, confirmation, HEK293-CNG cells, membrane potential fluorescence, triplicate; shares compounds with NPY Y2 blocker; actives 32% (n = 710); HEK293 NPY-Y2 CNG channel; inhibition, % at 2.8 µM;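 active = mean inhibition of triplicate wells above the hit cutoff set in the primary screen, cut at about 17% in these data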
Each line names hits and unclear results; the compound was inactive in the other large screens (follow-up assays come after a bar, where shown).

COC(=O)c1ccc(C(C(=O)NC2CCCCC2)N(Cc2ccc(F)cc2)C(=O)Cc2cccs2)cc1 (configuration not stated)	NPY Y2 blocker 19.3 | NPY-Y1 antag ct inactive | NPY-Y2 ant conf inactive
Cc1cccc[n+]1CCCCCCCCCC[n+]1ccccc1C	none (no result: NPY Y2 blocker)
COc1ccc(C(C)=O)cc1CSc1nnc(SCc2cc(C(C)=O)ccc2OC)s1	none (no result: NPY Y1 blocker, NPY Y2 blocker, INS promoter inh)
CN(C1CC(C)(C)NC(C)(C)C1)S(=O)(=O)CC12CCC(CC1=O)C2(C)C (configuration not stated)	none (no result: NPY Y1 blocker, NPY Y2 blocker, INS promoter inh)
CCOC(=O)c1cc(-c2ccccc2)sc1NC(=O)CC	NPY Y2 blocker 21.5 | NPY-Y1 antag ct inactive | NPY-Y2 ant conf inactive
CC(C)c1ccc(/C=C/C(=O)NC(=S)Nc2ccc(CN3CCOCC3)cc2)cc1	NPY Y2 blocker 21.3 (no result: INS promoter inh) | NPY-Y1 antag ct 25.1 | NPY-Y2 ant conf 72.5
Cc1cccc(NC(=O)Cn2cnc3c(oc4nc5c(cc43)COC(C)(C)C5)c2=O)c1	none
NC(=O)C1CCCN1 (configuration not stated)	none (no result: NPY Y2 blocker, INS promoter inh)
CCOC(=O)Cn1nc(-c2ccccc2)c2cnc3ccc(C)cc3c21	NPY Y2 blocker 24.3 | NPY-Y1 antag ct 23.7 | NPY-Y2 ant conf 18.6
O=C(Cc1ccc(Br)cc1)N1CCN(c2ccccc2O)CC1	none
O=[N+]([O-])c1ccc(-c2csc(Nc3ccccc3)[n+]2Cc2ccccc2)cc1	NPY Y2 blocker 18.7 (no result: INS promoter inh) | NPY-Y1 antag ct inactive | NPY-Y2 ant conf inactive
COCCNC(=O)CSc1nc2scc(-c3ccccc3)c2c(=O)[nH]1	none (no result: NPY Y1 blocker, NPY Y2 blocker, INS promoter inh)
CCOc1ccc2nc(NC(=O)CSc3nc(-c4ccccc4)c(C#N)c(=O)[nH]3)sc2c1	none (no result: NPY Y2 blocker, INS promoter inh, Ins promoter up)
N/C(=N\OC(=O)COc1ccccc1Cl)c1ccc(Cl)cc1	NPY Y2 blocker 17.9 (no result: INS promoter inh) | NPY-Y1 antag ct inactive | NPY-Y2 ant conf inactive
CC(C)(C)c1ccccc1OCCCCN1CCCC1	none
Cn1cc(C(=O)N/N=C/C2=C(N3CCOCC3)C(=C\c3ccccc3)/CC2)ccc1=O	none
NS(=O)(=O)c1ccc(CNC(=O)C2(c3ccc(Cl)cc3)CC2)cc1	none (no result: NPY Y2 blocker, INS promoter inh)
Cc1cc(C)n(-c2nnc(C)n2/N=C/c2ccccc2OCc2ccccc2Cl)n1	NPY Y2 blocker 17.5 | NPY-Y1 antag ct 20.1 | NPY-Y2 ant conf inactive
CCOc1ccc(NC(=S)N2CCC(C(O)(c3ccccc3)c3ccccc3)CC2)cc1	NPY Y2 blocker 54.4 | NPY-Y1 antag ct inactive | NPY-Y2 ant conf 94.2
Cc1cccc2cc3c(N)c(C(=O)Nc4ccc(N5CCOCC5)cc4)sc3nc12	none
S=C(Nc1cccnc1)Nc1ccccc1Br	none (no result: NPY Y2 blocker, INS promoter inh)
C/C(=N\O)c1ccc(N2C(=O)C3CC=C(Cl)CC3C2=O)cc1 (configuration not stated)	NPY Y2 blocker 22.9 (no result: Ins promoter up) | NPY-Y1 antag ct inactive | NPY-Y2 ant conf inactive
Cn1c(=NC(=O)COc2ccccc2)sc2ccccc21	none (no result: NPY Y2 blocker)
Cc1ccc(Nc2nc(N)nc(CSc3nc(C)cc(C)n3)n2)cc1	NPY Y2 blocker 28.7 | NPY-Y1 antag ct inactive | NPY-Y2 ant conf inactive
Cc1ccc(S(=O)(=O)NC(=O)CSc2nc3ccccc3s2)cc1	NPY Y2 blocker 20.3 (no result: INS promoter inh) | NPY-Y1 antag ct inactive | NPY-Y2 ant conf inactive
CCN1CCN(c2ccc(S(=O)(=O)N3CCCCC3)cc2NC(=O)c2ccc(F)cc2)CC1	NPY Y2 blocker 18.4 (no result: INS promoter inh) | NPY-Y1 antag ct inactive | NPY-Y2 ant conf inactive
COc1ccc(/C=C/C(O)=C(\C#N)c2nnc(N3CCOCC3)n2-c2ccccc2)cc1OC	none (no result: NPY Y2 blocker, INS promoter inh)
CCCCc1nc2ccccc2c(N)c1CCC (tested in a mixture with another compound)	NPY Y2 blocker 18.3 | NPY-Y1 antag ct inactive | NPY-Y2 ant conf inactive
O=C(NC1CCCCC1)C(c1ccc2ncccc2c1)N(Cc1ccc(F)cc1)C(=O)c1cccs1 (configuration not stated)	NPY Y2 blocker 30.7 | NPY-Y1 antag ct inactive | NPY-Y2 ant conf inactive
COc1ccc(/C=C/CN2CCN(Cc3ccc(F)cc3)C(CCO)C2)cc1 (configuration not stated)	none (no result: NPY Y2 blocker, INS promoter inh)
CC(N)=Nc1ccc([N+](=O)[O-])cc1	none (no result: INS promoter inh)
COc1ccc(-n2c(=O)c3ccccc3n(CC(=O)OCc3ccccc3)c2=O)cc1OC	none (no result: NPY Y2 blocker, INS promoter inh)
Oc1cc(-c2ccccc2)c2ccccc2c1	none
CCCC(O)(CCC)C(=O)NN(C(=O)OC)c1ccccc1	NPY Y2 blocker 19.6 (no result: INS promoter inh) | NPY-Y1 antag ct inactive | NPY-Y2 ant conf inactive
COc1ccc(-c2noc(CSc3nc(-c4ccccc4)cc(=O)[nH]3)n2)cc1	NPY Y2 blocker 24.6 | NPY-Y1 antag ct inactive | NPY-Y2 ant conf inactive
COC(=O)Nc1csc2c1NC(=O)CCCC2	none (no result: NPY Y1 blocker, NPY Y2 blocker, INS promoter inh)
CC(C)OC(=O)/C(=C/c1ccc2c(c1)c1ccccc1n2C)NC(=O)c1ccccc1	NPY Y2 blocker 20.7 (no result: INS promoter inh) | NPY-Y1 antag ct inactive | NPY-Y2 ant conf 19.8
Cc1cc(C(=O)CSc2nnc(-c3cccs3)o2)c(C)n1-c1ccccc1	NPY Y2 blocker 19.6 | NPY-Y1 antag ct inactive | NPY-Y2 ant conf inactive
CCN1C(=O)C(O)(CC(=O)c2ccc(-n3cccc3)cc2)c2ccccc21 (configuration not stated)	none (no result: INS promoter inh)
C=CCN=c1scc(-c2ccccc2)n1/N=C/c1ccccn1	none (no result: INS promoter inh)
CS(=O)(=O)N(CC(=O)N1CCN(Cc2ccc3c(c2)OCO3)CC1)Cc1ccc(Cl)cc1	NPY Y2 blocker 23.0 | NPY-Y1 antag ct inactive | NPY-Y2 ant conf inactive
COC(=O)C(Cc1ccccc1)NC(=O)C12CC3CC(CC(C3)C1)C2 (configuration not stated)	none (no result: INS promoter inh)
CC(C)(C)C1=Nn2c(nnc2-c2ccccn2)SC1	none (no result: INS promoter inh)
CCOC(=O)CCCCC(=O)c1[nH]c(=O)[nH]c1CSc1nnc2c3ccccc3n(C(C)C)c2n1	NPY Y2 blocker 32.1 | NPY-Y1 antag ct inactive | NPY-Y2 ant conf 44.9
CCCOC(=O)COC(=O)c1ccccc1NC(=O)c1ccccc1	NPY Y2 blocker 23.2 | NPY-Y1 antag ct inactive | NPY-Y2 ant conf inactive
CC(=O)c1cc(CC=C(C)C)c(O)c(CC=C(C)C)c1O	NPY Y2 blocker 24.5 (no result: INS promoter inh) | NPY-Y1 antag ct inactive | NPY-Y2 ant conf inactive
CCN(Cc1ccccc1)C(c1ccncc1)c1nnnn1C(C)(C)C (configuration not stated)	none (no result: INS promoter inh)
